Experimental data from ChEMBL document CHEMBL1255475, “Mutant prevention concentrations of four carbapenems against gram-negative rods” (2010).
Converted amounts (≈) assume the structure as drawn.

Assays:
Format in all cases: functional
Escherichia coli [1] = test: Antibacterial activity against beta-lactamase-positive ESBL-negative Escherichia coli E430 assessed as mutant prevention concentration after overnight incubation
In short: (§1)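 Overnight growth on blood trypticase soy agar (35°C, air) was resuspended in 0.9% saline and counted on drug-free Mueller-Hinton agar. […] Colonies were retested by agar dilution to confirm mutants. MPC was the lowest concentration preventing resistant-mutant growth.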

Escherichia coli [2] = test: Antibacterial activity against beta-lactamase-negative Escherichia coli E424 assessed as mutant prevention concentration after overnight incubation
Escherichia coli [3] = test: Antibacterial activity against beta-lactamase-negative Escherichia coli E409 assessed as mutant prevention concentration after overnight incubation
Klebsiella pneumoniae [4] = test: Antibacterial activity against beta-lactamase-positive ESBL-negative Klebsiella pneumoniae E507 assessed as mutant prevention concentration after overnight incubation; in short: as §1
Acinetobacter baumannii [5] = test: Antibacterial activity against Acinetobacter baumannii A901 assessed as mutant prevention concentration after overnight incubation
Escherichia coli [6] = test: Antibacterial activity against beta-lactamase-positive ESBL-positive Escherichia coli E446 assessed as mutant prevention concentration after overnight incubation; in short: as §1
Pseudomonas aeruginosa [7] = test: Antibacterial activity against Pseudomonas aeruginosa P369 assessed as mutant prevention concentration after overnight incubation
Escherichia coli [8] = test: Antibacterial activity against beta-lactamase-negative Escherichia coli E345 assessed as mutant prevention concentration after overnight incubation
Acinetobacter baumannii [9] = test: Antibacterial activity against Acinetobacter baumannii A891 assessed as mutant prevention concentration after overnight incubation
Pseudomonas aeruginosa [10] = test: Antibacterial activity against Pseudomonas aeruginosa P326 assessed as mutant prevention concentration after overnight incubation
Klebsiella pneumoniae [11] = test: Antibacterial activity against beta-lactamase-negative Klebsiella pneumoniae E360 assessed as mutant prevention concentration after overnight incubation
Escherichia coli [12] = test: Antibacterial activity against beta-lactamase-positive ESBL-positive Escherichia coli E456 assessed as mutant prevention concentration after overnight incubation; in short: as §1
Escherichia coli [13] = test: Antibacterial activity against beta-lactamase-positive ESBL-positive Escherichia coli E459 assessed as mutant prevention concentration after overnight incubation; in short: as §1
Escherichia coli [14] = test: Antibacterial activity against beta-lactamase-positive ESBL-positive Escherichia coli E451 assessed as mutant prevention concentration after overnight incubation; in short: as §1
Escherichia coli [15] = test: Antibacterial activity against beta-lactamase-positive ESBL-positive Escherichia coli E452 assessed as mutant prevention concentration after overnight incubation; in short: as §1
Escherichia coli [16] = test: Antibacterial activity against beta-lactamase-negative Escherichia coli E347 assessed as mutant prevention concentration after overnight incubation
Acinetobacter baumannii [17] = test: Antibacterial activity against Acinetobacter baumannii A912 assessed as mutant prevention concentration after overnight incubation
Escherichia coli [18] = test: Antibacterial activity against beta-lactamase-positive ESBL-negative Escherichia coli E484 assessed as mutant prevention concentration after overnight incubation; in short: as §1
Pseudomonas aeruginosa [19] = test: Antibacterial activity against Pseudomonas aeruginosa P365 assessed as mutant prevention concentration after overnight incubation
Acinetobacter baumannii [20] = test: Antibacterial activity against Acinetobacter baumannii A850 assessed as mutant prevention concentration after overnight incubation
Acinetobacter baumannii [21] = test: Antibacterial activity against Acinetobacter baumannii A894 assessed as mutant prevention concentration after overnight incubation
Acinetobacter baumannii [22] = test: Antibacterial activity against Acinetobacter baumannii A897 assessed as mutant prevention concentration after overnight incubation
Acinetobacter baumannii [23] = test: Antibacterial activity against Acinetobacter baumannii A851 assessed as mutant prevention concentration after overnight incubation
Klebsiella pneumoniae [24] = test: Antibacterial activity against beta-lactamase-positive ESBL-positive Klebsiella pneumoniae E453 assessed as mutant prevention concentration after overnight incubation; in short: as §1
Acinetobacter baumannii [25] = test: Antibacterial activity against Acinetobacter baumannii A884 assessed as mutant prevention concentration after overnight incubation
Pseudomonas aeruginosa [26] = test: Antibacterial activity against Pseudomonas aeruginosa P370 assessed as mutant prevention concentration after overnight incubation
Klebsiella pneumoniae [27] = test: Antibacterial activity against beta-lactamase-positive ESBL-negative Klebsiella pneumoniae E472 assessed as mutant prevention concentration after overnight incubation; in short: as §1
Klebsiella pneumoniae [28] = test: Antibacterial activity against beta-lactamase-positive ESBL-positive Klebsiella pneumoniae E457 assessed as mutant prevention concentration after overnight incubation; in short: as §1
Pseudomonas aeruginosa [29] = test: Antibacterial activity against Pseudomonas aeruginosa P349 assessed as mutant prevention concentration after overnight incubation
Klebsiella pneumoniae [30] = test: Antibacterial activity against beta-lactamase-positive ESBL-negative Klebsiella pneumoniae E477 assessed as mutant prevention concentration after overnight incubation; in short: as §1
Acinetobacter baumannii [31] = test: Antibacterial activity against Acinetobacter baumannii A929 assessed as mutant prevention concentration after overnight incubation
Pseudomonas aeruginosa [32] = test: Antibacterial activity against Pseudomonas aeruginosa P337 assessed as mutant prevention concentration after overnight incubation
Klebsiella pneumoniae [33] = test: Antibacterial activity against beta-lactamase-negative Klebsiella pneumoniae E417 assessed as mutant prevention concentration after overnight incubation
Acinetobacter baumannii [34] = test: Antibacterial activity against Acinetobacter baumannii A931 assessed as mutant prevention concentration after overnight incubation
Escherichia coli [35] = test: Antibacterial activity against beta-lactamase-positive ESBL-positive Escherichia coli E456 incubated up to 7 days by agar dilution method; details: E456, 168 h
In short: (§2)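 MIC by CLSI agar dilution, with quality-control strains in each run. Beta-lactamase status was set by 30 μg cefazolin Kirby-Bauer disk diffusion. ESBL status was set by cefotaxime and ceftazidime disks (30 μg) with and without clavulanic acid (10 μg).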

Escherichia coli [36] = test: Antibacterial activity against beta-lactamase-negative Escherichia coli E347 incubated up to 7 days by agar dilution method; details: E347, 168 h
Klebsiella pneumoniae [37] = test: Antibacterial activity against beta-lactamase-positive ESBL-positive Klebsiella pneumoniae E475 incubated up to 7 days by agar dilution method; details: E475, 168 h
Escherichia coli [38] = test: Antibacterial activity against beta-lactamase-positive ESBL-positive Escherichia coli E450 incubated up to 7 days by agar dilution method; details: E450, 168 h; in short: as §2
Klebsiella pneumoniae [39] = test: Antibacterial activity against beta-lactamase-positive ESBL-negative Klebsiella pneumoniae E473 incubated up to 7 days by agar dilution method; details: E473, 168 h
Klebsiella pneumoniae [40] = test: Antibacterial activity against beta-lactamase-positive ESBL-positive Klebsiella pneumoniae E457 incubated up to 7 days by agar dilution method; details: E457, 168 h; in short: as §2
Klebsiella pneumoniae [41] = test: Antibacterial activity against beta-lactamase-positive ESBL-negative Klebsiella pneumoniae E472 incubated up to 7 days by agar dilution method; details: E472, 168 h
Escherichia coli [42] = test: Antibacterial activity against beta-lactamase-positive ESBL-positive Escherichia coli E452 incubated up to 7 days by agar dilution method; details: E452, 168 h; in short: as §2
Escherichia coli [43] = test: Antibacterial activity against beta-lactamase-positive ESBL-positive Escherichia coli E458 incubated up to 7 days by agar dilution method; details: E458, 168 h; in short: as §2
Escherichia coli [44] = test: Antibacterial activity against beta-lactamase-positive ESBL-negative Escherichia coli E437 incubated up to 7 days by agar dilution method; details: E437, 168 h; in short: as §2
Klebsiella pneumoniae [45] = test: Antibacterial activity against beta-lactamase-negative Klebsiella pneumoniae E417 incubated up to 7 days by agar dilution method; details: E417, 168 h; in short: as §2
Escherichia coli [46] = test: Antibacterial activity against beta-lactamase-positive ESBL-positive Escherichia coli E460 incubated up to 7 days by agar dilution method; details: E460, 168 h; in short: as §2
Escherichia coli [47] = test: Antibacterial activity against beta-lactamase-positive ESBL-negative Escherichia coli E430 incubated up to 7 days by agar dilution method; details: E430, 168 h; in short: as §2

SMILES	MPC (Escherichia coli [1]) [µg/mL]	MPC (Escherichia coli [2]) [µg/mL]	MPC (Escherichia coli [3]) [µg/mL]	MPC (Klebsiella pneumoniae [4]) [µg/mL]	MPC (Escherichia coli [6]) [µg/mL]	MPC (Escherichia coli [8]) [µg/mL]	MPC (Klebsiella pneumoniae [11]) [µg/mL]	MPC (Escherichia coli [12]) [µg/mL]	MPC (Escherichia coli [13]) [µg/mL]	MPC (Escherichia coli [14]) [µg/mL]	MPC (Escherichia coli [15]) [µg/mL]	MPC (Escherichia coli [16]) [µg/mL]	MPC (Escherichia coli [18]) [µg/mL]	MPC (Klebsiella pneumoniae [24]) [µg/mL]	MPC (Klebsiella pneumoniae [27]) [µg/mL]	MPC (Klebsiella pneumoniae [28]) [µg/mL]	MPC (Klebsiella pneumoniae [30]) [µg/mL]	MPC (Klebsiella pneumoniae [33]) [µg/mL]	further results
C[C@@H](O)[C@H]1C(=O)N2C(C(=O)O)=C(SCCNC=N)C[C@H]12 [IMIPENEM ANHYDROUS]	2	0.5	1	64	2	0.5	1	1	0.5	0.5	0.5	0.5	>16	0.5	32	0.5	32	0.5	MPC (Acinetobacter baumannii [5]): 8 µg/mL; MPC (Pseudomonas aeruginosa [7]): 32 µg/mL; MPC (Acinetobacter baumannii [9]): 1 µg/mL; MPC (Pseudomonas aeruginosa [10]): 32 µg/mL; MPC (Acinetobacter baumannii [17]): 4 µg/mL; MPC (Pseudomonas aeruginosa [19]): 16 µg/mL; MPC (Acinetobacter baumannii [20]): 8 µg/mL; MPC (Acinetobacter baumannii [21]): 1 µg/mL; MPC (Acinetobacter baumannii [22]): 1 µg/mL; MPC (Acinetobacter baumannii [23]): 8 µg/mL; MPC (Acinetobacter baumannii [25]): 4 µg/mL; MPC (Pseudomonas aeruginosa [26]): 16 µg/mL; MPC (Pseudomonas aeruginosa [29]): 32 µg/mL; MPC (Acinetobacter baumannii [31]): 1 µg/mL; MPC (Pseudomonas aeruginosa [32]): 16 µg/mL; MPC (Acinetobacter baumannii [34]): 1 µg/mL
C[C@@H](O)[C@H]1C(=O)N2C(C(=O)O)=C(S[C@@H]3CN[C@H](C(=O)Nc4cccc(C(=O)O)c4)C3)[C@H](C)[C@H]12	>0.5	0.06	0.125	64	1	0.03	0.03	2	0.06	1	0.25	0.03	128	1	64	0.125	32	0.016	MIC (Escherichia coli [35]): 0.125 µg/mL (≈ 0.263 µM); MIC (Escherichia coli [36]): 8 ng/mL (≈ 0.0168 µM); MIC (Klebsiella pneumoniae [37]): 8 µg/mL (≈ 16.8 µM); MIC (Escherichia coli [38]): 0.03 µg/mL (≈ 0.0631 µM); MIC (Klebsiella pneumoniae [39]): 8 µg/mL (≈ 16.8 µM); MIC (Klebsiella pneumoniae [40]): 0.03 µg/mL (≈ 0.0631 µM); MIC (Klebsiella pneumoniae [41]): 8 µg/mL (≈ 16.8 µM); MIC (Escherichia coli [42]): 0.03 µg/mL (≈ 0.0631 µM); MIC (Escherichia coli [43]): 0.03 µg/mL (≈ 0.0631 µM); MIC (Escherichia coli [44]): 0.06 µg/mL (≈ 0.126 µM); MIC (Klebsiella pneumoniae [45]): 8 ng/mL (≈ 0.0168 µM); MIC (Escherichia coli [46]): 0.125 µg/mL (≈ 0.263 µM); MIC (Escherichia coli [47]): 0.06 µg/mL (≈ 0.126 µM)
